# Molecular target: Sodium- and chloride-dependent GABA transporter 1 (Mus musculus) (UniProt P31648)
# Test: Inhibition of NO711 binding to mouse GAT1 expressed in HEK293 cell membranes assessed as residual binding at 1 uM preincubated for 4 hrs followed by NO711 addition and measured after 40 mins by LC-ESI-MS/MS analysis relative to control
# Outline: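 Single hydrazones formed in situ in the presence of mouse GAT1 from one aldehyde (1.0 µM) and hydrazine (200 µM). Formation ran 4 h, then NO711 MS marker was added for 40 min. Specifically bound NO711 was freed from the target and quantified by LC-ESI-MS/MS. Results are % remaining specific binding, means±SD of four replicates.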
row,SMILES,Activity [%]
1,O=C(O)[C@H]1CNC[C@@H](CN/N=C/c2ccc(Br)o2)C1 (racemic),55
2,O=Cc1ccccc1-c1cccnc1,119
3,Cn1cnnc1Sc1ccc(/C=N/NCC[C@@H]2CNC[C@H](C(=O)O)C2)o1 (racemic),73
4,O=Cc1cnc(-c2ccc3ccccc3c2)nc1,110
5,Cc1ccsc1-c1ccccc1C=O,105
6,O=Cc1ccc(-c2ccn[nH]2)o1,93
7,O=C(O)[C@H]1CNC[C@@H](CN/N=C/c2ccc(-c3ccc(Br)cc3)o2)C1 (racemic),59
8,O=Cc1ccc(-c2ccc(C(F)(F)F)cc2Cl)o1,98
9,O=Cc1csc2ccccc12,77
10,O=Cc1cccc(-c2ccc(Cl)cc2)c1,108
11,O=Cc1ccc(-c2cccc3ccccc23)o1,92
12,O=Cc1sccc1-c1ccccc1F,121
13,O=C(O)[C@H]1CNC[C@@H](CN/N=C/c2ccc(-c3ccc(Cl)cc3[N+](=O)[O-])o2)C1 (racemic),37
14,O=Cc1cccn1-c1ccc(C(F)(F)F)cc1,87
15,O=Cc1ccc(-c2ccccc2C(F)(F)F)o1,90
16,O=C(O)[C@H]1CNC[C@@H](CN/N=C/c2cccc(-c3ccccc3)c2)C1 (racemic),52
17,O=C(O)[C@H]1CNC[C@@H](CN/N=C/c2ccc(-c3ccn[nH]3)o2)C1 (racemic),81
18,O=C(O)[C@H]1CNC[C@@H](CN/N=C/c2cccc(-c3ccc(Cl)cc3)c2)C1 (racemic),52
19,O=C(O)[C@H]1CNC[C@@H](CN/N=C/c2ccc(-c3ccc(F)c(C(F)(F)F)c3)o2)C1 (racemic),36
20,O=Cc1cnc(-c2ccco2)nc1,118
21,COc1ccc(/C=N/NC[C@@H]2CNC[C@H](C(=O)O)C2)cc1 (racemic),85
22,O=C(O)[C@H]1CNC[C@@H](CN/N=C/c2ccc(-c3cccc(C(F)(F)F)c3)o2)C1 (racemic),38

row,SMILES,Activity [%]
1,O=C(O)[C@H]1CNC[C@@H](CN/N=C/c2ccc(-c3cccc(Cl)c3)o2)C1 (racemic),46
2,O=C(O)[C@H]1CNC[C@@H](CN/N=C/c2cncnc2)C1 (racemic),64
3,O=C(O)[C@H]1CNC[C@@H](CN/N=C/c2sccc2-c2ccc(C(F)(F)F)cc2C(F)(F)F)C1 (racemic),88
4,O=Cc1ccc(-c2ccc(Cl)cc2)o1,75
5,O=Cc1sccc1-c1ccccc1Cl,121
6,O=C(O)[C@H]1CNC[C@@H](CN/N=C/c2ccc([N+](=O)[O-])cc2)C1 (racemic),83
7,O=Cc1ccc(-c2ccc(F)c(C(F)(F)F)c2)o1,99
8,O=Cc1ccc(-c2ccccc2OC(F)(F)F)o1,88
9,O=Cc1cccc(Oc2ccccc2)c1,109
10,O=Cc1ccc[nH]1,107
11,O=Cc1ccc(-c2ccccc2)s1,112
12,Nc1ncc(-c2ccccc2C=O)cn1,121
13,O=Cc1cnc(SCc2ccccc2)nc1,116
14,O=C(O)[C@H]1CNC[C@@H](CN/N=C/c2cccc(-c3ccc(F)cc3)c2)C1 (racemic),50
15,O=C(O)[C@H]1CNC[C@@H](CN/N=C/c2ccc(I)o2)C1 (racemic),69
16,O=Cc1cnc(-c2cccc3ccccc23)nc1,124
17,Cc1ccc(-c2cccc(/C=N/NC[C@@H]3CNC[C@H](C(=O)O)C3)c2)cc1 (racemic),61
18,O=Cc1cnc(-c2ccccn2)nc1,106
19,Cn1cnnc1Sc1ccc(C=O)o1,86
20,O=C(O)[C@H]1CNC[C@@H](CN/N=C/c2sccc2-c2ccc(Cl)cc2Cl)C1 (racemic),81
21,O=Cc1ccc(-c2ccc(Cl)cc2[N+](=O)[O-])o1,72
22,O=C(O)[C@H]1CNC[C@H](CN/N=C/c2ccc(-c3ccccc3OC(F)(F)F)o2)C1 (racemic),> 50

row,SMILES,Activity [%]
1,O=C(O)[C@H]1CNC[C@H](CN/N=C/c2ccc(-c3ccc(C(F)(F)F)cc3Cl)o2)C1 (racemic),> 50
2,O=Cc1ccccc1-c1ccc(F)cc1F,97
3,O=Cc1ccccc1-c1cc(F)cc(F)c1,112
4,O=C(O)[C@H]1CNC[C@@H](CCN/N=C/c2ccc(-c3cc(C(F)(F)F)ccc3Cl)o2)C1 (racemic),54
5,O=Cc1sccc1-c1ccc(Cl)cc1,113
6,O=Cc1cncnc1,118
7,O=C(O)[C@H]1CNC[C@@H](CN/N=C/c2cnc(NCc3ccccc3)nc2)C1 (racemic),60
8,Cn1c(/C=N/NC[C@@H]2CNC[C@H](C(=O)O)C2)ccc1-c1ccc(Cl)cc1 (racemic),87
9,O=C(O)[C@H]1CNC[C@@H](CN/N=C/c2cnc(-c3ccco3)nc2)C1 (racemic),73
10,O=Cc1cccc(-c2ccc(F)cc2)c1,122
11,COc1ccc(C=O)cc1,98
12,O=C(O)[C@H]1CNC[C@@H](CN/N=C/c2ccc(-c3ccc(Cl)cc3F)o2)C1 (racemic),67
13,O=C(O)[C@H]1CNC[C@@H](CN/N=C/c2sccc2-c2ccc(F)cc2F)C1 (racemic),80
14,O=C(O)[C@H]1CNC[C@@H](CN/N=C/c2cnc(-c3cccs3)nc2)C1 (racemic),60
15,O=Cc1cnc(-c2ccccc2F)nc1,116
16,O=Cc1cnc(-c2ccccc2)nc1,113
17,O=C(O)[C@H]1CNC[C@@H](CN/N=C/c2ccc(-c3ccc(Cl)cc3Cl)o2)C1 (racemic),40
18,O=Cc1ccc(-c2ccccc2)[nH]1,98
19,O=C(O)[C@H]1CNC[C@H](CN/N=C/c2cccn2-c2ccc(C(F)(F)F)cc2)C1 (racemic),> 50
20,O=Cc1cc(Br)co1,126

# Now from value to compound:
row,Activity [%],SMILES
1,61,O=C(O)[C@H]1CNC[C@@H](CCN/N=C/c2ccc(-c3ccccc3)o2)C1 (racemic)
2,84,O=C(O)[C@H]1CNC[C@@H](CN/N=C/c2sccc2-c2ccccc2Cl)C1 (racemic)
3,> 50,Cc1ccsc1-c1sc(/C=N/NCC[C@H]2CNC[C@H](C(=O)O)C2)cc1C (racemic)
4,> 50,O=C(O)[C@H]1CNC[C@H](CN/N=C/c2sccc2-n2cccc2)C1 (racemic)
5,85,O=C(O)[C@H]1CNC[C@@H](CN/N=C/c2ccc(-c3ccccc3)[nH]2)C1 (racemic)
6,74,O=C(O)[C@H]1CNC[C@@H](CN/N=C/c2ccnc3ccccc23)C1 (racemic)
7,80,COc1cc(F)ccc1-c1ccccc1/C=N/NC[C@@H]1CNC[C@H](C(=O)O)C1 (racemic)
8,80,O=C(O)[C@H]1CNC[C@@H](CN/N=C/c2sccc2-c2ccc(Cl)cc2)C1 (racemic)
9,79,Cc1ccsc1-c1sc(/C=N/NCC[C@@H]2CNC[C@H](C(=O)O)C2)cc1C (racemic)
10,> 50,O=C(O)[C@H]1CNC[C@H](CCN/N=C/c2csc3ccccc23)C1 (racemic)
11,93,Nc1ncc(-c2ccccc2/C=N/NC[C@@H]2CNC[C@H](C(=O)O)C2)cn1 (racemic)
12,48,O=C(O)[C@H]1CNC[C@@H](CN/N=C/c2ccc(-c3ccccc3Cl)o2)C1 (racemic)
13,> 50,O=C(O)[C@H]1CNC[C@H](CCN/N=C/c2ccccc2-n2cccc2)C1 (racemic)
14,60,O=C(O)[C@H]1CNC[C@@H](CCN/N=C/c2ccc(-c3ccccc3C(F)(F)F)o2)C1 (racemic)
15,80,Cc1ccc(-c2ccsc2/C=N/NC[C@@H]2CNC[C@H](C(=O)O)C2)c(C)c1 (racemic)
16,85,O=C(O)[C@H]1CNC[C@@H](CN/N=C/c2sccc2-c2ccccc2)C1 (racemic)
17,> 50,O=C(O)[C@H]1CNC[C@H](CCN/N=C/c2ccc(C#Cc3ccccc3)s2)C1 (racemic)
18,81,O=C(O)[C@H]1CNC[C@@H](CN/N=C/c2ccc3ccccc3n2)C1 (racemic)

row,Activity [%],SMILES
1,60,O=C(O)[C@H]1CNC[C@@H](CCN/N=C/c2ccc(-c3ccc(Cl)cc3[N+](=O)[O-])o2)C1 (racemic)
2,82,O=C(O)[C@H]1CNC[C@@H](CN/N=C/c2csc3ccccc23)C1 (racemic)
3,> 50,Cc1ccsc1-c1sc(/C=N/NC[C@H]2CNC[C@H](C(=O)O)C2)cc1C (racemic)
4,72,O=C(O)[C@H]1CNC[C@@H](CCN/N=C/c2sccc2-n2cccc2)C1 (racemic)
5,75,O=C(O)[C@H]1CNC[C@@H](CCN/N=C/c2csc3ccccc23)C1 (racemic)
6,> 50,O=C(O)[C@H]1CNC[C@H](CCN/N=C/c2sccc2-n2cccc2)C1 (racemic)
7,61,Cc1ccsc1-c1ccccc1/C=N/NCC[C@@H]1CNC[C@H](C(=O)O)C1 (racemic)
8,84,O=C(O)[C@H]1CNC[C@@H](CN/N=C/c2sccc2-c2ccccc2F)C1 (racemic)
9,74,O=C(O)[C@H]1CNC[C@@H](CCN/N=C/c2cccn2-c2ccc(C(F)(F)F)cc2)C1 (racemic)
10,71,O=C(O)[C@H]1CNC[C@@H](CCN/N=C/c2ccc(C#Cc3ccccc3)s2)C1 (racemic)
11,55,O=C(O)[C@H]1CNC[C@@H](CN/N=C/c2ccc(-c3ccccc3)s2)C1 (racemic)
12,64,O=C(O)[C@H]1CNC[C@@H](CCN/N=C/c2ccc(-c3ccc(Cl)cc3F)o2)C1 (racemic)
13,87,O=C(O)[C@H]1CNC[C@@H](CN/N=C/c2ccccc2-c2cccs2)C1 (racemic)
14,64,Cc1ccccc1-c1ccsc1/C=N/NCC[C@@H]1CNC[C@H](C(=O)O)C1 (racemic)
15,83,Cc1ccc(-c2ccsc2/C=N/NCC[C@@H]2CNC[C@H](C(=O)O)C2)cc1 (racemic)
16,49,O=C(O)[C@H]1CNC[C@@H](CN/N=C/c2ccc(-c3ccccc3C(F)(F)F)o2)C1 (racemic)
17,90,O=C(O)[C@H]1CNC[C@@H](CN/N=C/c2ccccc2-c2cc(F)cc(F)c2)C1 (racemic)
